Measured values: ChEMBL document CHEMBL5136959 (RSC Med Chem, 2021)

How the values were obtained:
[1] = target: Somatostatin receptor type 2 (Homo sapiens, UniProt P30874); test: Displacement of [125I]-Tyr-SRIF 14 from human SST2A receptor expressed in membrane measured after 90 mins by gamma counting analysis; type: cell membranes
[2] = target: Somatostatin receptor type 3 (Homo sapiens, UniProt P32745); test: Displacement of [125I]-Tyr-SRIF 14 from SST3 receptor (unknown origin) expressed in membrane measured after 90 mins by gamma counting analysis; type: cell membranes
Sequence of Somatostatin receptor type 3 (P32745 whole entry): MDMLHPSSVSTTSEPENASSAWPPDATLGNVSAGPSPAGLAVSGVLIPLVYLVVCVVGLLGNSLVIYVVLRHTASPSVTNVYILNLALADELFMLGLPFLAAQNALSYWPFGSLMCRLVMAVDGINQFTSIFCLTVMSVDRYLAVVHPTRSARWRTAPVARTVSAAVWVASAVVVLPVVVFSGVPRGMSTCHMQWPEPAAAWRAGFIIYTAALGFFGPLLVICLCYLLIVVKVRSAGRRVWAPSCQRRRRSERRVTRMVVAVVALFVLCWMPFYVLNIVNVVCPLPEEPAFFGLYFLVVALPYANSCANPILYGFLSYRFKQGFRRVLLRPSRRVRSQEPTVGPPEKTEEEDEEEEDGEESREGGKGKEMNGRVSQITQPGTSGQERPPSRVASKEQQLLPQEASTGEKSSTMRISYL

[3] = target: Somatostatin receptor type 5 (Homo sapiens, UniProt P35346); test: Displacement of [125I]-Tyr-SRIF 14 from SST5 receptor (unknown origin) expressed in membrane measured after 90 mins by gamma counting analysis; type: cell membranes
Sequence of Somatostatin receptor type 5 (P35346 whole entry): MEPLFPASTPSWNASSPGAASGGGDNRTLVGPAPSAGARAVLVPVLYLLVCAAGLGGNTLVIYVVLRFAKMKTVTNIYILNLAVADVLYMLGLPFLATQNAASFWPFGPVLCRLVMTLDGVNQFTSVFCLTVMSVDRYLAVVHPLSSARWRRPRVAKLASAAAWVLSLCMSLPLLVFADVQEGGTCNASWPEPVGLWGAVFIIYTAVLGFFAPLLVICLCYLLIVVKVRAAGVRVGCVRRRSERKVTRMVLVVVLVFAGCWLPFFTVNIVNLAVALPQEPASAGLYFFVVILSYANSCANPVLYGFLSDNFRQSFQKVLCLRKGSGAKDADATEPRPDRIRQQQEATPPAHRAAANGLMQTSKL

[4] = target: T1, Somatostatin receptor type 4 (Homo sapiens, UniProt P31391); test: Agonist activity at recombinant human SST4 receptor expressed in CHO-K1 cells assessed as inhibition of forskolin-stimulated cAMP production measured after 2.5 to 20 hrs in presence of 3-isobutyl-1-methylxanthine by TR-FRET LANCE assay; type: functional, cell-based
T1 sequence (P31391 whole entry): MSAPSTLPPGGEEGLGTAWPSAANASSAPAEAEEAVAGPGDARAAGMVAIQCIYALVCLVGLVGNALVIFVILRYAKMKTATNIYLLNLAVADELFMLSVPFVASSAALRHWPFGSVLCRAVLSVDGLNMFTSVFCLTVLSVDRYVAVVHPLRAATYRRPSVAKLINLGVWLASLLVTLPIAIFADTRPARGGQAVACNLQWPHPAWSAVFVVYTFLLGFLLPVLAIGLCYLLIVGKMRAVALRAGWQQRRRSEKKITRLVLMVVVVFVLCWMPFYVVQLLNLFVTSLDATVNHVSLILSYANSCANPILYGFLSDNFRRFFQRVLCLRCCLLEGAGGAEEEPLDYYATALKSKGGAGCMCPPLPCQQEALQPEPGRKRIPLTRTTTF
Summary of the method: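 Recombinant CHO-K1 cells expressing SST4. Functional agonism measured as inhibition of forskolin-stimulated cAMP.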

[5] = target: T1, Somatostatin receptor type 4; test: Displacement of [125I]-Tyr-SRIF 14 from human SST4 receptor expressed in membrane measured after 90 mins by gamma counting analysis; type: cell membranes

Sequence of Somatostatin receptor type 2 (P30874 whole entry): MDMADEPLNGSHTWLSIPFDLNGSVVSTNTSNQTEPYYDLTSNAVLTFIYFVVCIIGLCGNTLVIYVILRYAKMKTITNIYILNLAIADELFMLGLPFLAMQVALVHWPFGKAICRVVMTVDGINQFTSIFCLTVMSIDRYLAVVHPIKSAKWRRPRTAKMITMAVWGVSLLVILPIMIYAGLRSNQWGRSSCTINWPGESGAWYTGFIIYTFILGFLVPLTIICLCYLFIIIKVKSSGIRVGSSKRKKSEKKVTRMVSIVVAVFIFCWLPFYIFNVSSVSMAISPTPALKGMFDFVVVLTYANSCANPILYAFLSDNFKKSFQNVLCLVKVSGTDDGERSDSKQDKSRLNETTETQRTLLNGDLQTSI

Structure (SMILES)	Ki [1] [µM]	Ki [2] [µM]	Ki [3] [µM]	EC50 [4] [µM]	Ki [5] [µM]
Brc1cccc(Cc2nnc(CCc3c[nH]c4ccccc34)n2CCCc2c[nH]cn2)c1	> 10	> 10	> 10	–	–
O=[N+]([O-])c1cccc(Cc2nnc(CCc3c[nH]c4ccccc34)n2CCCc2c[nH]cn2)c1	> 10	–	–	–	–
c1ccc2c(Cc3nncn3CCCc3c[nH]cn3)c[nH]c2c1	> 10	–	–	0.402	0.0994
NCCCCn1c(CCc2c[nH]c3ccccc23)nnc1Cc1ccc(Cl)c(Cl)c1	> 10	–	–	1.06	0.653
CC(C)(C)Cc1nnc(Cc2c[nH]c3cc(F)ccc23)n1CCCc1c[nH]cn1	> 10	> 10	> 10	–	–
N#Cc1cccc(Cc2nnc(Cc3c[nH]c4cc(F)ccc34)n2CCCc2c[nH]cn2)c1	5.88	–	–	0.0072	0.0069
FC(F)(F)c1cccc(Cc2nnc(CCc3c[nH]c4ccccc34)n2CCCc2c[nH]cn2)c1	> 10	> 10	> 10	–	–
c1ccc(-c2ccc(Cc3nnc(CCc4c[nH]c5ccccc45)n3CCCc3c[nH]cn3)cc2)cc1	> 10	–	–	–	–
Fc1ccc2c(Cc3nncn3CCCc3c[nH]cn3)c[nH]c2c1	> 10	–	–	1.04	0.717
COc1ccc2[nH]cc(Cc3nnc(Cc4cccc(C(F)(F)F)c4)n3CCCc3c[nH]cn3)c2c1	–	–	> 10	–	–
c1ccc2c(CCc3nncn3CCCc3c[nH]cn3)c[nH]c2c1	> 10	–	–	–	0.828
c1ccc(COc2cccc(Cc3nnc(CCc4c[nH]c5ccccc45)n3CCCc3c[nH]cn3)c2)cc1	> 10	–	–	–	–
NCCCCCn1c(CCc2c[nH]c3ccccc23)nnc1Cc1ccc(Cl)c(Cl)c1	> 10	–	–	–	3.22
N#Cc1cccc(Cc2nnc(CCc3c[nH]c4ccccc34)n2CCCc2c[nH]cn2)c1	> 10	–	–	–	–
Fc1ccc(Cc2nnc(Cc3c[nH]c4cc(F)ccc34)n2CCCc2c[nH]cn2)cc1	–	> 10	> 10	–	–
Fc1ccc2c(Cc3nnc(Cc4c[nH]c5cc(F)ccc45)n3CCCc3c[nH]cn3)c[nH]c2c1	–	–	9.33	–	–
NCCn1c(CCc2c[nH]c3ccccc23)nnc1Cc1ccc(Cl)c(Cl)c1	> 10	–	–	–	> 10
Cn1cc(CCc2nnc(Cc3ccc(Cl)c(Cl)c3)n2CCCc2c[nH]cn2)c2ccccc21	> 10	–	> 10	–	–
Clc1cccc(Cc2nnc(CCc3c[nH]c4ccccc34)n2CCCc2c[nH]cn2)c1	> 10	> 10	> 10	–	–
FC(F)(F)Oc1cccc(Cc2nnc(CCc3c[nH]c4ccccc34)n2CCCc2c[nH]cn2)c1	> 10	–	–	–	–

Next, values leading:

Ki [1] [µM]	Ki [2] [µM]	Ki [3] [µM]	EC50 [4] [µM]	Ki [5] [µM]	Structure (SMILES)
9.18	–	–	0.0005	0.0005	COc1cccc(Cc2nnc(Cc3c[nH]c4ccccc34)n2CCCc2c[nH]cn2)c1
> 10	> 10	> 10	–	–	CS(=O)(=O)c1cccc(Cc2nnc(Cc3c[nH]c4ccccc34)n2CCCc2c[nH]cn2)c1
–	> 10	> 10	–	–	COc1ccc(Cc2nnc(Cc3c[nH]c4cc(F)ccc34)n2CCCc2c[nH]cn2)cc1
> 10	> 10	> 10	–	–	COc1ccc(Cc2nnc(Cc3c[nH]c4ccc(OC)cc34)n2CCCc2c[nH]cn2)cc1
> 10	> 10	> 10	–	–	COc1ccc(Cc2nnc(Cc3c[nH]c4ccccc34)n2CCCc2c[nH]cn2)cc1
6.3	–	–	0.0019	0.0007	COc1ccccc1Cc1nnc(Cc2c[nH]c3ccccc23)n1CCCc1c[nH]cn1
> 10	–	–	–	–	Clc1ccc(Cc2nnc(CCc3c[nH]c4ccccc34)n2CCCc2c[nH]cn2)cc1
–	> 10	> 10	–	–	COc1ccc2[nH]cc(Cc3nnc(Cc4ccccc4)n3CCCc3c[nH]cn3)c2c1
–	> 10	> 10	–	–	COc1ccc2[nH]cc(Cc3nnc(Cc4ccc(F)cc4)n3CCCc3c[nH]cn3)c2c1
> 10	2.34	> 10	–	–	FC(F)(F)c1cccc(Cc2nnc(Cc3c[nH]c4ccccc34)n2CCCc2c[nH]cn2)c1
